Data on seven compounds can be found in ChEMBL document CHEMBL1123511, “Peptides of 2-aminopimelic acid: antibacterial agents that inhibit diaminopimelic acid biosynthesis” (1986).

One test has as its system Pseudomonas aeruginosa. The test can be described thus: Compound was tested in vitro for antibacterial activity against Pseudomonas aeruginosa 647 strain. It is filed as functional. An outline of the steps:
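Broth microdilution MIC. Inocula were pre-grown on agar slants or in M9 or Davis-Mingoli minimal medium for 7–16 h at 37 °C. Peptides were dissolved in 50 mM potassium phosphate, pH 7.4, serially diluted 2- or 10-fold, and filter-sterilised. Wells held 10^5 cfu/mL in M-9 broth with thiamine and lysine, read after 16 h at 37 °C.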

A further test relates to Klebsiella pneumoniae. The test can be described thus: Compound was tested in vitro for antibacterial activity against Klebsiella pneumoniae 4200 strain. It counts as functional. The gist of the method:
(§1)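 Inocula grown on agar slants or in liquid M9 or Davis-Mingoli minimal medium for 7–16 h at 37 °C. Peptides dissolved in 50 mM potassium phosphate, pH 7.4, serially diluted 2- or 10-fold in the same buffer, filter-sterilized.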

Another test has as its system Salmonella enteritidis. The test is described as follows: Compound was tested in vitro for antibacterial activity against Salmonella enteritidis E497 strain. As to conditions: Salmonella enterica.
Another test relates to Serratia marcescens. The test is described as follows: Compound was tested in vitro for antibacterial activity against Serratia marcescens ATCC 13880 strain. It is filed as functional. The gist of the method: as §1
A short description of test [1]: Compound was tested in vitro for antibacterial activity against Citrobacter sp 2404 strain. It counts as functional. An outline of the steps: as §1
Test [2] concerns Enterobacter cloacae. The test is described as follows: Compound was tested in vitro for antibacterial activity against Enterobacter cloacae P99 strain. It counts as functional. An outline of the steps:
as §1

For the next test, the system named is Escherichia coli. The test is described as follows: Compound was tested in vitro for antibacterial activity against Escherichia coli CB64 strain. It is filed as functional. An outline of the steps: as §1
Another test relates to Providencia rettgeri. The test is described as follows: Compound was tested in vitro for antibacterial activity against Providencia rettgeri AAB-137 strain. It is filed as functional. An outline of the steps:
as §1

Test [3] relates to Enterobacter cloacae. The test is described as follows: Reversal of antibacterial activity by the compound, expressed as agar disc zone size with LL-DAP (0.76 ug/disc); No zone. It is filed as functional, organism-based.
For test [4], the system named is Enterobacter cloacae. The test can be described thus: Reversal of antibacterial activity by the compound, expressed as agar disc zone size with L-Ala-LL-DAP (6.5 ug/disc). It is filed as functional.
Test [5] deals with Enterobacter cloacae. The test can be described thus: Reversal of antibacterial activity by the compound, expressed as agar disc zone size with LL-DAP (0.19 ug/disc). It is filed as functional.
The subject of test [6] is Enterobacter cloacae. The test is described as follows: Reversal of antibacterial activity by the compound, expressed as agar disc zone size with L-Ala-LL-DAP (26 ug/disc); No zone. It is filed as functional, organism-based.
For test [7], the system named is Enterobacter cloacae. The test is described as follows: Reversal of antibacterial activity by the compound, expressed as agar disc zone size with LL-DAP (0.38 ug/disc); No zone. It counts as functional, organism-based.
Test [8] deals with Enterobacter cloacae. The test is described as follows: Reversal of antibacterial activity by the compound, expressed as agar disc zone size with L-Ala-LL-DAP (0.0 ug/disc). It counts as functional.
The subject of test [9] is Enterobacter cloacae. The test can be described thus: Reversal of antibacterial activity by the compound, expressed as agar disc zone size with LL-DAP (0.0 ug/disc). It counts as functional.

In brackets after ≈: the same amount, converted by molar mass. Several values for one entry are separate records, joined by “and”; a condition that tells them apart may be missing. Identical values can stand only once.

As for `C[C@H](NC(=O)[C@@H](N)CCCCC(=O)O)C(=O)O`, the MIC in the test on Pseudomonas aeruginosa is above 1000 µg/mL; against Klebsiella pneumoniae, 8 µg/mL (≈ 32.5 µM); against Salmonella enteritidis it was 8 µg/mL (≈ 32.5 µM); against Serratia marcescens it was 2 µg/mL (≈ 8.12 µM); in test [1], 2 µg/mL (≈ 8.12 µM); against Enterobacter cloacae [2], 4 µg/mL (≈ 16.2 µM). Moreover, the figures for the MIC against Escherichia coli and in the test with Providencia rettgeri were 2 µg/mL (≈ 8.12 µM) and below 1 µg/mL, respectively.
As for `N[C@@H](CCCCC(=O)O)C(=O)N1CCC[C@H]1C(=O)O`, the MIC was 16 µg/mL (≈ 58.8 µM) against Klebsiella pneumoniae; above 1000 µg/mL with Salmonella enteritidis; above 1000 µg/mL in the test with Serratia marcescens; above 1000 µg/mL in [1]; 8 µg/mL (≈ 29.4 µM) against Enterobacter cloacae [2]; above 1000 µg/mL in the test with Escherichia coli. In the test with Providencia rettgeri, the MIC amounted to 4 µg/mL (≈ 14.7 µM).
On to `C[C@H](N)C(=O)N[C@@H](C)C(=O)N[C@@H](CCCCC(=O)O)C(=O)O`, for which the MIC against Klebsiella pneumoniae turned out to be 1000 µg/mL (≈ 3150 µM); in the test with Salmonella enteritidis, 2 µg/mL (≈ 6.3 µM); in the test with Serratia marcescens, 16 µg/mL (≈ 50.4 µM); in [1] it was 250 µg/mL (≈ 788 µM); with Enterobacter cloacae [2], 63 µg/mL (≈ 199 µM); against Escherichia coli, 31 µg/mL (≈ 97.7 µM). In addition, the MIC in the test on Providencia rettgeri stood at 125 µg/mL (≈ 394 µM). Further, the Zone size result is “No zone” in the test with Enterobacter cloacae [3]; 9 mm and 15 mm with Enterobacter cloacae [4]; 17 mm and 21 mm in the test on Enterobacter cloacae [5]; “No zone” in the test on Enterobacter cloacae [6]; “No zone” with Enterobacter cloacae [7]; 25 mm with Enterobacter cloacae [8]. For the same compound, in the test on Enterobacter cloacae [9], the Zone size came out at 25 mm.
Consider `C[C@H](N)C(=O)N[C@@H](CCCCC(=O)O)C(=O)O`, for which the MIC against Pseudomonas aeruginosa turned out to be 1000 µg/mL (≈ 4060 µM); against Klebsiella pneumoniae, 16 µg/mL (≈ 65 µM); in the test with Salmonella enteritidis it was 16 µg/mL (≈ 65 µM); against Serratia marcescens, 8 µg/mL (≈ 32.5 µM); in test [1] it was 8 µg/mL (≈ 32.5 µM); against Enterobacter cloacae [2], 4 µg/mL (≈ 16.2 µM). In addition, the MIC was 16 µg/mL (≈ 65 µM) in the test on Escherichia coli and 4 µg/mL (≈ 16.2 µM) against Providencia rettgeri.
Regarding `O=C(O)CCCC[C@H](NC(=O)[C@@H]1CCCN1)C(=O)O`, the MIC in the test on Klebsiella pneumoniae was 63 µg/mL (≈ 231 µM); with Salmonella enteritidis, above 1000 µg/mL; against Serratia marcescens, above 1000 µg/mL; in test [1], 250 µg/mL (≈ 918 µM); against Enterobacter cloacae [2] it was 250 µg/mL (≈ 918 µM); in the test on Escherichia coli it was 500 µg/mL (≈ 1840 µM). For the same compound, the lowest concentration to inhibit growth against Providencia rettgeri (MIC) was 250 µg/mL (≈ 918 µM).
As for `NC(CCCCC(=O)O)C(=O)O` (centres undefined), the MIC was above 1000 µg/mL against Pseudomonas aeruginosa; 500 µg/mL (≈ 2850 µM) in the test with Klebsiella pneumoniae; above 1000 µg/mL with Salmonella enteritidis; above 1000 µg/mL with Serratia marcescens; above 1000 µg/mL in test [1]; above 1000 µg/mL against Enterobacter cloacae [2]. This compound gave an MIC in the test on Escherichia coli above 1000 µg/mL.
For `CC(N)C(=O)NCCP(=O)(O)O` (centres undefined) [ALAFOSALIN], the MIC in the test on Pseudomonas aeruginosa was above 100 µg/mL; with Klebsiella pneumoniae, 1.6 µg/mL (≈ 8.16 µM); against Salmonella enteritidis, 50 µg/mL (≈ 255 µM); against Serratia marcescens, 1.6 µg/mL (≈ 8.16 µM); in test [1], 25 µg/mL (≈ 127 µM); with Enterobacter cloacae [2], 100 µg/mL (≈ 510 µM). Besides, the MIC against Escherichia coli is below 0.1 µg/mL; in the test on Providencia rettgeri, above 100 µg/mL.

As a reminder, the MIC is the lowest concentration found to suppress growth. A low value points to a more susceptible organism.
